From ChEMBL document CHEMBL3044673, “Design, synthesis and insecticidal activity of novel phenylpyrazoles containing a 2,2,2-trichloro-1-alkoxyethyl moiety” (2010)

Experiments:
Format in all cases: functional
Plutella xylostella [1] = experiment: Insecticidal activity against Plutella xylostella (diamondback moth) grown on compound pre-treated fresh cabbage leaves assessed as insect mortality at 10 mg/kg measured 3 days post compound treatment by leaf-dip method; conditions: for mortality at 10 mg/kg: Plutella xylostella; for mortality: 10 mg/kg
Procedure, shortened: (§1)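 Leaf-dip stomach-toxicity assay on laboratory-reared diamondback moth. Test solutions came from a 200 mg L^-1 stock in dimethylformamide, diluted with water containing TW-20. Control leaves were treated with water and dimethylformamide. Tests were held at 25±1 °C, percentage mortality was scored 3 days after treatment, and each treatment was run three times.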

Plutella xylostella [2] = experiment: Insecticidal activity against Plutella xylostella (diamondback moth) grown on compound pre-treated fresh cabbage leaves assessed as insect mortality at 25 mg/kg measured 3 days post compound treatment by leaf-dip method; conditions: for mortality at 25 mg/kg: Plutella xylostella; procedure, shortened: as §1
Plutella xylostella [3] = experiment: Insecticidal activity against Plutella xylostella (diamondback moth) grown on compound pre-treated fresh cabbage leaves assessed as insect mortality at 50 mg/kg measured 3 days post compound treatment by leaf-dip method; procedure, shortened: as §1
Plutella xylostella [4] = experiment: Insecticidal activity against Plutella xylostella (diamondback moth) grown on compound pre-treated fresh cabbage leaves assessed as insect mortality at 100 mg/kg measured 3 days post compound treatment by leaf-dip method; procedure, shortened: as §1
Plutella xylostella [5] = experiment: Insecticidal activity against Plutella xylostella (diamondback moth) grown on compound pre-treated fresh cabbage leaves assessed as insect mortality at 200 mg/kg measured 3 days post compound treatment by leaf-dip method; procedure, shortened: as §1
Culex pipiens pallens [6] = experiment: Insecticidal activity against Culex pipiens pallens (mosquito) assessed as insect mortality at 5 ug/kg measured 1 day post compound treatment; conditions: 24 h
Procedure, shortened: (§2)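 Fourth-instar Culex pipiens pallens larvae, 20 per test, were laboratory-reared and placed in 100 mL of test solution made by adding 1 mL of compound dilution to 99 mL of water. Tests were held at 25±1 °C, percentage mortality was scored 1 day after treatment, and each test was run three times.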

Culex pipiens pallens [7] = experiment: Insecticidal activity against Culex pipiens pallens (mosquito) assessed as insect mortality at 10 ug/kg measured 1 day post compound treatment; conditions: 24 h; procedure, shortened: as §2
Culex pipiens pallens [8] = experiment: Insecticidal activity against Culex pipiens pallens (mosquito) assessed as insect mortality at 25 ug/kg measured 1 day post compound treatment; conditions: 24 h; procedure, shortened: as §2
Culex pipiens pallens [9] = experiment: Insecticidal activity against Culex pipiens pallens (mosquito) assessed as insect mortality at 50 ug/kg measured 1 day post compound treatment; conditions: 24 h; procedure, shortened: as §2
Culex pipiens pallens [10] = experiment: Insecticidal activity against Culex pipiens pallens (mosquito) assessed as insect mortality at 100 ug/kg measured 1 day post compound treatment; conditions: for mortality at 0.1 mg/kg: Culex pipiens, 24 h; procedure, shortened: as §2
Aphis craccivora [11] = experiment: Insecticidal activity against Aphis craccivora (cowpea aphid) infested tender soybean shoots exposed to 10 mg/kg test compound solution assessed as insect mortality measured 24 hr post compound treatment; conditions: for mortality at 10 mg/kg: Aphis craccivora, 24 h
Procedure, shortened: (§3)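 Soybean tender shoots carrying 60 aphids were dipped in test solutions. Solutions were made from a 200 mg L^-1 stock in dimethylformamide, diluted with water containing TW-20. Insects were laboratory-reared, tests were held at 25±1 °C, and mortality was scored.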

Aphis craccivora [12] = experiment: Insecticidal activity against Aphis craccivora (cowpea aphid) infested tender soybean shoots exposed to 25 mg/kg test compound solution assessed as insect mortality measured 24 hr post compound treatment; procedure, shortened: as §3
Aphis craccivora [13] = experiment: Insecticidal activity against Aphis craccivora (cowpea aphid) infested tender soybean shoots exposed to 50 mg/kg test compound solution assessed as insect mortality measured 24 hr post compound treatment; procedure, shortened: as §3
Aphis craccivora [14] = experiment: Insecticidal activity against Aphis craccivora (cowpea aphid) infested tender soybean shoots exposed to 100 mg/kg test compound solution assessed as insect mortality measured 24 hr post compound treatment; procedure, shortened: as §3
Aphis craccivora [15] = experiment: Insecticidal activity against Aphis craccivora (cowpea aphid) infested tender soybean shoots exposed to 200 mg/kg test compound solution assessed as insect mortality measured 24 hr post compound treatment; procedure, shortened: as §3
Plutella xylostella [16] = experiment: Insecticidal activity against Plutella xylostella (diamondback moth) grown on compound pre-treated fresh cabbage leaves assessed as insect mortality at 2.5 mg/kg measured 3 days post compound treatment by leaf-dip method; procedure, shortened: as §1
Plutella xylostella [17] = experiment: Insecticidal activity against Plutella xylostella (diamondback moth) grown on compound pre-treated fresh cabbage leaves assessed as insect mortality at 5 mg/kg measured 3 days post compound treatment by leaf-dip method; conditions: for mortality at 5 mg/kg: Plutella xylostella; for mortality: 5 mg/kg; procedure, shortened: as §1
Aphis craccivora [18] = experiment: Insecticidal activity against Aphis craccivora (cowpea aphid) infested tender soybean shoots exposed to 2.5 mg/kg test compound solution assessed as insect mortality measured 24 hr post compound treatment; conditions: for mortality at 2.5 mg/kg: Aphis craccivora, 24 h; procedure, shortened: as §3
Aphis craccivora [19] = experiment: Insecticidal activity against Aphis craccivora (cowpea aphid) infested tender soybean shoots exposed to 5 mg/kg test compound solution assessed as insect mortality measured 24 hr post compound treatment; conditions: for mortality at 5 mg/kg: Aphis craccivora, 24 h; for mortality: 5 mg/kg; procedure, shortened: as §3

Row | SMILES | mortality at 10 mg/kg (Plutella xylostella [1]) | mortality at 25 mg/kg (Plutella xylostella [2]) | mortality at 50 mg/kg (Plutella xylostella [3]) | mortality at 100 mg/kg (Plutella xylostella [4]) | mortality at 200 mg/kg (Plutella xylostella [5]) | mortality at 0.01 mg/kg (Culex pipiens pallens [7]) | mortality at 0.025 mg/kg (Culex pipiens pallens [8]) | mortality at 0.05 mg/kg (Culex pipiens pallens [9]) | mortality at 0.1 mg/kg (Culex pipiens pallens [10]) | mortality at 10 mg/kg (Aphis craccivora [11]) | mortality at 25 mg/kg (Aphis craccivora [12]) | mortality at 50 mg/kg (Aphis craccivora [13]) | mortality at 100 mg/kg (Aphis craccivora [14]) | mortality at 200 mg/kg (Aphis craccivora [15]) | mortality at 2.5 mg/kg (Plutella xylostella [16]) | mortality at 5 mg/kg (Plutella xylostella [17]) | mortality at 2.5 mg/kg (Aphis craccivora [18]) | mortality at 5 mg/kg (Aphis craccivora [19]) | mortality (Culex pipiens pallens [10]) | also measured
1 | CCOC(Nc1c(SCC)c(C#N)nn1-c1c(Cl)cc(C(F)(F)F)cc1Cl)C(Cl)(Cl)Cl (centres undefined) | 18% | 44% | 96% | 100% | 100% | 100% | 100% | 100% | 100% | 0% | 35% | 75% | 86% | 90% | – | – | – | – | – | mortality at 0.005 mg/kg (Culex pipiens pallens [6]): 0%
2 | CSc1c(C#N)nn(-c2c(Cl)cc(C(F)(F)F)cc2Cl)c1NC(OCCCl)C(Cl)(Cl)Cl (centres undefined) | 100% | 100% | 100% | 100% | 100% | 100% | 100% | 100% | 100% | 73% | 98% | 100% | 100% | 100% | 62% | 87% | 62% | 69% | – | mortality at 0.005 mg/kg (Culex pipiens pallens [6]): 20%
3 | CSc1c(C#N)nn(-c2c(Cl)cc(C(F)(F)F)cc2Cl)c1NC(OCCF)C(Cl)(Cl)Cl (centres undefined) | 89% | 100% | 100% | 100% | 100% | 40% | 100% | 100% | 100% | 62% | 74% | 100% | 100% | 100% | 34% | 81% | 0% | 28% | – | –
4 | C[S+]([O-])c1c(C#N)nn(-c2c(Cl)cc(C(F)(F)F)cc2Cl)c1NC(OCCF)C(Cl)(Cl)Cl (stereo in doubt; 7d-1) | – | – | – | – | – | – | – | – | – | – | – | – | – | – | – | – | – | – | 20% | mortality (Plutella xylostella [17]): 56%; mortality (Plutella xylostella [1]): 77%; mortality (Plutella xylostella [2]; 25 mg/kg): 92%; mortality (Aphis craccivora [18]; 2.5 mg/kg): 43%; mortality (Aphis craccivora [19]): 72%
5 | C[S+]([O-])c1c(C#N)nn(-c2c(Cl)cc(C(F)(F)F)cc2Cl)c1NC(OCCF)C(Cl)(Cl)Cl (stereo in doubt; 7d-2) | 76% | 89% | 100% | 100% | 100% | – | – | – | – | 100% | 100% | 100% | 100% | 100% | 0% | 54% | 46% | 70% | 50% | –
6 | C[S+]([O-])c1c(C#N)nn(-c2c(Cl)cc(C(F)(F)F)cc2Cl)c1NC(OCCCl)C(Cl)(Cl)Cl (stereo in doubt; 7e-1) | – | – | – | – | – | – | – | 40% | – | – | – | – | – | – | – | – | – | – | 100% | mortality (Plutella xylostella [17]): 60%; mortality (Plutella xylostella [1]): 81%; mortality (Aphis craccivora [19]): 61%; mortality (Aphis craccivora [11]; 10 mg/kg): 96%
7 | C[S+]([O-])c1c(C#N)nn(-c2c(Cl)cc(C(F)(F)F)cc2Cl)c1NC(OCCCl)C(Cl)(Cl)Cl (stereo in doubt; 7e-2) | 79% | 100% | 100% | 100% | 100% | – | – | – | – | 100% | 100% | 100% | 100% | 100% | 0% | 56% | 0% | 68% | 50% | –
